Data on 1 molecule can be found in ChEMBL document CHEMBL5715959, “Inhibition of histone methyltransferase EZH2 in Schistosoma mansoni in vitro by GSK343 reduces egg laying and decreases the expression of genes implicated in DNA replication and noncoding RNA metabolism” (2018).

Test [1] relates to Schistosoma mansoni. Put plainly: Antischistosomal activity against adult Schistosoma mansoni assessed as increased H3K27ac level at 20 uM incubated for 48 hrs by Western blotting analysis. Type of test: functional, organism-based. The gist of the method:
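Fifty adult worm pairs were treated 48 h with 20 μM GSK343 or vehicle in supplemented RPMI/10% FBS, then lysed in Triton buffer. Nuclear pellets were acid-extracted overnight in 0.25 M HCl at 4°C and histones were TCA-concentrated. 10 μg went on 15% SDS-PAGE and nitrocellulose, probed with anti-H3K27me3, K9ac, K27ac or K4me3, then IRDye secondaries; infrared densitometry was normalized to anti-H3. Three biological replicates; t-test.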
A general note: In western blotting, separated proteins are transferred to a membrane and probed.

The subject of test [2] is Schistosoma mansoni. Put plainly: Antischistosomal activity against adult female Schistosoma mansoni assessed as presence of blisters in dorsal region at 20 uM incubated for 24 to 48 hrs by scanning electron microscopy analysis. To be noted: time 24-48 hrs. Type of test: functional, organism-based. The gist of the method: (§1)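 Adult couples were taken by perfusion into supplemented RPMI, one couple per well, and adapted 2 h at 37°C, 5% CO2. They were exposed to 20 μM GSK343 or 0.1% DMSO for 24 and 48 h. Fixation used modified Karnovsky with osmium post-fix, followed by ethanol dehydration, critical-point drying, gold sputtering and scanning electron microscopy of tegument surfaces.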

Test [3] relates to Schistosoma mansoni. Put plainly: Cytotoxicity against Schistosoma mansoni assessed as decrease in viability at 20 uM incubated for 5 days by CellTiter-Glo Luminescent assay relative to control. Conditions: time 5 day. Type of test: functional. The gist of the method: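 Newly transformed schistosomula pre-cultured 16 h in M169 with 2% FBS, serotonin, hypoxanthine, hydrocortisone, triiodothyronine and antibiotics at 37°C, 5% CO2, then 100–120 per well exposed up to 5 days to compound or 0.1% DMSO. ATP in intact larvae read by luminescence, expressed as % of vehicle; three replicate experiments, two-way ANOVA.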
(In general: ATP-based viability assays read luminescence as a measure of living cells.)

Test [4] relates to Schistosoma mansoni. Put plainly: Antischistosomal activity against female Schistosoma mansoni assessed as down-regulated p14 mRNA level at 20 uM incubated for 48 hrs by RT-qPCR analysis. Format: functional, organism-based. For orientation: In qPCR the cycle at which signal appears reflects the starting amount.
The test system of test [5] is Schistosoma mansoni. As to the kind of experiment: Antischistosomal activity against Schistosoma mansoni assessed as down-regulated MEG-4 mRNA level in schistosomula at 20 uM incubated for 48 hrs by RT-qPCR analysis. Format: functional, organism-based. The gist of the method: (§2)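 Schistosomula (supplemented M169) or adult worms (supplemented RPMI) were treated 48 h with 20 μM GSK343 or 0.1% DMSO at 37°C, 5% CO2. qPCR normalizer genes were chosen from RNA-seq data as those with TPM >1 and a treated/control ratio of 0.9–1.1 that were not differentially expressed. Relative expression was calculated by comparative Ct; significance by t-test.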

For test [6], the system named is Schistosoma mansoni. As to the kind of experiment: Antischistosomal activity against adult male Schistosoma mansoni assessed as lesions of tegument around tubercles at 20 uM incubated for 48 hrs by scanning electron microscopy analysis. Format: functional, organism-based. In a few lines: as §1
Test [7] relates to Schistosoma mansoni. As to the kind of experiment: Antischistosomal activity against Schistosoma mansoni assessed as down-regulated DNAse II protein mRNA level in schistosomula at 20 uM incubated for 48 hrs by RT-qPCR analysis. Format: functional, organism-based. The gist of the method:
as §2

In test [8] the test system is Schistosoma mansoni. Put plainly: Antischistosomal activity against Schistosoma mansoni assessed as down-regulated FGFR substrate 3 mRNA level in schistosomula at 20 uM incubated for 48 hrs by RT-qPCR analysis. Format: functional, organism-based. In a few lines:
as §2

For test [9], the system named is Schistosoma mansoni. Put plainly: Antischistosomal activity against adult female Schistosoma mansoni assessed as presence of peeling in dorsal region at 20 uM incubated for 24 to 48 hrs by scanning electron microscopy analysis. To be noted: time 24-48 hrs. Type of test: functional, organism-based. The gist of the method: as §1
The subject of test [10] is Schistosoma mansoni. As to the kind of experiment: Cytotoxicity against Schistosoma mansoni assessed as decrease in viability at 20 uM incubated for 2 days relative to control. To be noted: time 2 day.
The test system of test [11] is Schistosoma mansoni. As to the kind of experiment: Antischistosomal activity against juvenile Schistosoma mansoni assessed as damaged anterior region at 20 to 50 uM incubated for 48 hrs by scanning electron microscopy analysis. Format: functional, organism-based. To be noted: in the assay text read “at 50 uM” for “at 20 to 50 uM”. The gist of the method: (§3)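 Juvenile worms recovered by perfusion, five per well in supplemented RPMI (10% FBS, antibiotics, 37°C, 5% CO2), 2 h adaptation, then exposed 48 h to compound or 0.1% DMSO. Fixed in modified Karnovsky reagent (pH 7.4), washed in cacodylate buffer, post-fixed 1 h in 1% osmium tetroxide, ethanol-dehydrated, critical-point dried, gold-sputtered and imaged by scanning electron microscopy.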

The subject of test [12] is Schistosoma mansoni. Put plainly: Antischistosomal activity against adult female Schistosoma mansoni assessed as damaged tegument in anterior region at 20 uM incubated for 48 hrs by scanning electron microscopy analysis. Format: functional, organism-based. The gist of the method: as §1
Test [13] has as its system Schistosoma mansoni. Put plainly: Antischistosomal activity against Schistosoma mansoni assessed as loss of spines at 20 uM incubated for 24 hrs by scanning electron microscopy analysis. Type of test: functional, organism-based. In a few lines:
(§4)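 Newly transformed schistosomula were held 16 h in M169 with 2% FBS, serotonin, hypoxanthine, hydrocortisone, triiodothyronine and antibiotics at 37°C, 5% CO2, at 2,000 per well. They were then exposed to 20 μM GSK343 or 0.1% DMSO for 24 and 48 h. Fixation was modified Karnovsky (pH 7.4) with 1% osmium post-fix, then ethanol dehydration, critical-point drying, gold coating and SEM. Lengths came from three experiments, each with 20 schistosomula.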

Test [14] has as its system Schistosoma mansoni. Put plainly: Antischistosomal activity against Schistosoma mansoni assessed as down-regulated LDL receptor mRNA level in schistosomula at 20 uM incubated for 48 hrs by RT-qPCR analysis. Type of test: functional, organism-based. The gist of the method: as §2
Test [15] relates to Schistosoma mansoni. Put plainly: Antischistosomal activity against Schistosoma mansoni assessed as increased H3K27ac level in schistosomula at 20 uM incubated for 48 hrs by Western blotting analysis. Type of test: functional, organism-based. In a few lines:
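About 10,000 schistosomula were treated 48 h with 20 μM GSK343 or vehicle, then sonicated in Triton X-100 lysis buffer with PMSF and protease inhibitors. Supernatant nuclear extract (BCA-quantified, 10 μg) was run on 15% SDS-PAGE and blotted to nitrocellulose. Blots were probed with mark-specific monoclonal antibodies, then IRDye secondaries; infrared imaging was used and signals were normalized to total H3. t-test.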

Test [16] concerns Schistosoma mansoni. Put plainly: Cytotoxicity against adult Schistosoma mansoni assessed as reduction in ATP quantification at 20 uM incubated for 48 hrs by CellTiter-Glo Luminescent assay relative to control. Format: functional. Also on record: scale not given: the % may be the effect or the level left. The gist of the method: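 Worm pairs in supplemented RPMI (10% FBS, 37°C, 5% CO2) exposed 48 h to compound or 0.1% DMSO. ATP measured by luminescence in freshly lysed worms and expressed as % of vehicle signal; three replicate experiments, 10 pairs each, mean ± SD.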

For test [17], the system named is Schistosoma mansoni. As to the kind of experiment: Antischistosomal activity against juvenile Schistosoma mansoni assessed as destroyed oral sucker at 20 to 50 uM incubated for 48 hrs by scanning electron microscopy analysis. Type of test: functional, organism-based. To be noted: in the assay text read “at 50 uM” for “at 20 to 50 uM”. In a few lines: as §3
Test [18] concerns Schistosoma mansoni. Put plainly: Antischistosomal activity against Schistosoma mansoni assessed as deterioration of tegument with blisters at 20 uM incubated for 24 hrs by scanning electron microscopy analysis. Type of test: functional, organism-based. The gist of the method: as §4
Test [19] deals with Schistosoma mansoni. Put plainly: Antischistosomal activity against adult Schistosoma mansoni assessed as drastic reduction in pairing of couples at 50 uM incubated for 3 hrs by inverted microscope analysis relative to control. Also on record: scale not given: the % may be the effect or the level left. Format: functional. The gist of the method:
(§5)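 Paired adult worms were cultured in RPMI/10% FBS with antibiotics at 37°C, 5% CO2, with GSK343 or 0.1% DMSO. They were viewed by inverted microscope at 3, 6, 12, 24 and 48 h. Motility was scored on a 0–3 scale (3 full movement, 1.5 partial or immobile but alive, 0 dead); death meant no movement over more than 2 min. Pairing was recorded. Three experiments, each with 10 pairs; mean ± SD.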

For test [20], the system named is Schistosoma mansoni. Put plainly: Antischistosomal activity against adult Schistosoma mansoni assessed as dead worms at 50 uM incubated for 48 hrs by inverted microscope analysis. Format: functional, organism-based. In a few lines: as §5
Test [21] deals with Schistosoma mansoni. Put plainly: Antischistosomal activity against adult Schistosoma mansoni assessed as dead worms incubated for 24 hrs by inverted microscope analysis. Format: functional, organism-based. The gist of the method:
as §5

Activity calls are given as the source filed them. No cut-off for these calls is given here.

For `CCCc1cc(C)[nH]c(=O)c1CNC(=O)c1cc(-c2ccnc(N3CCN(C)CC3)c2)cc2c1cnn2C(C)C`, the result with Schistosoma mansoni [1], with Schistosoma mansoni [2], with Schistosoma mansoni [4], in the test with Schistosoma mansoni [5], in the test with Schistosoma mansoni [6] and in the test on Schistosoma mansoni [7] was Active. Moreover, the result in the test on Schistosoma mansoni [8], in the test with Schistosoma mansoni [9], in the test on Schistosoma mansoni [11], in the test with Schistosoma mansoni [12], in the test with Schistosoma mansoni [13] and in the test on Schistosoma mansoni [14] was Active. Also, the outcome in the test with Schistosoma mansoni [15], in the test with Schistosoma mansoni [17], in the test on Schistosoma mansoni [18], with Schistosoma mansoni [20] and in the test on Schistosoma mansoni [21] was Active. Also, the Activity with Schistosoma mansoni [3] is given as 70%; in the test with Schistosoma mansoni [10] it was below 20%; in the test on Schistosoma mansoni [16], 50%; in the test on Schistosoma mansoni [19], around 0%.
